Screens (PubChem BioAssay)
An excerpt weighted towards active compounds, which were near 4.4% of everything screened.
bovine MsrA act – bovine MsrA enzyme activators, primary screen, biochemical, absorbance, HTS. purified bovine MsrA, absorbance read-out. activation, % at 10.6 µM. 0.3% of 360,000 active. AID 602163, 2012; in the data active = activation above about 7.5%
AI-2 QS mod – Vibrio harveyi AI-2 quorum sensing modulators, primary screen, JMH597 strain, luminescence/OD600 ratio; AID 2094, 2009; Vibrio harveyi JMH597 AI-2 luminescence/OD600 ratio, 9 h; active compounds read low; strain lacks LuxN and CqsS sensors; 0 = neutral-control median; 0.4% of 300,000 active; activity change, % at 7.5 µM; in the data active = activity change below about -75%, passing the limit was not always enough;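 note: luminescence divided by OD600 gain over 9 h not by final OD600 alone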
Tb MetRS inh – T. brucei MetRS inhibitors, primary screen, biochemical, luminescence. methionyl-tRNA synthetase (Trypanosoma brucei brucei). purified T. brucei MetRS, ATP depletion, Kinase-Glo luminescence. inhibition, % at 11.9 µM. 0.4% of 360,000 active;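 active = inhibition above a per-plate cutoff of the control wells' mean inhibition plus 3 SD, cut at about 5.5% in these data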
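Material – parasite MetRS enzyme · Medium – HEPES-MgCl2-KCl buffer plus DTT, spermine, BSA, pyrophosphatase · Reagent – ATP, methionine and E. coli bulk tRNA substrates · Times – 15 min enzyme-compound preincubation, 2 h reaction, 10 min detection, 25 °C · Measured by – luminescence of leftover ATP · Evaluation – percent inhibition relative to median high and low control wells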
MsrA inh – bovine MsrA enzyme inhibitors, primary screen, biochemical, absorbance, HTS; Methionine sulfoxide reductase A (Bos taurus); purified bovine MsrA, absorbance read-out; inhibition, % at 15.5 µM; 0.75% of 360,000 active; in the data active = inhibition above about 4.5%
HTR2A ag – mouse Htr2a agonists via beta-arrestin recruitment, primary screen, cell-based, luminescence; CHO-K1 mHTR2A beta-arrestin complementation; percent of 30 µM serotonin response; activation, % at 7.6 µM; 0.66% of 360,000 active; AID 624169, 2012;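 active = activation above a run cutoff, the mean activation of all tested compounds plus 3 SD, cut at about 14% in these data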
AHR activator – AHR activators, primary screen, cell-based, luminescence, luciferase reporter, human; Aryl hydrocarbon receptor (Homo sapiens), P35869; AHR-responsive luciferase reporter cells; activation, % at 5 µM; 2.5% of 320,000 active; in the data active = activation above about 47%
Target sequence (P35869 whole entry, looked up): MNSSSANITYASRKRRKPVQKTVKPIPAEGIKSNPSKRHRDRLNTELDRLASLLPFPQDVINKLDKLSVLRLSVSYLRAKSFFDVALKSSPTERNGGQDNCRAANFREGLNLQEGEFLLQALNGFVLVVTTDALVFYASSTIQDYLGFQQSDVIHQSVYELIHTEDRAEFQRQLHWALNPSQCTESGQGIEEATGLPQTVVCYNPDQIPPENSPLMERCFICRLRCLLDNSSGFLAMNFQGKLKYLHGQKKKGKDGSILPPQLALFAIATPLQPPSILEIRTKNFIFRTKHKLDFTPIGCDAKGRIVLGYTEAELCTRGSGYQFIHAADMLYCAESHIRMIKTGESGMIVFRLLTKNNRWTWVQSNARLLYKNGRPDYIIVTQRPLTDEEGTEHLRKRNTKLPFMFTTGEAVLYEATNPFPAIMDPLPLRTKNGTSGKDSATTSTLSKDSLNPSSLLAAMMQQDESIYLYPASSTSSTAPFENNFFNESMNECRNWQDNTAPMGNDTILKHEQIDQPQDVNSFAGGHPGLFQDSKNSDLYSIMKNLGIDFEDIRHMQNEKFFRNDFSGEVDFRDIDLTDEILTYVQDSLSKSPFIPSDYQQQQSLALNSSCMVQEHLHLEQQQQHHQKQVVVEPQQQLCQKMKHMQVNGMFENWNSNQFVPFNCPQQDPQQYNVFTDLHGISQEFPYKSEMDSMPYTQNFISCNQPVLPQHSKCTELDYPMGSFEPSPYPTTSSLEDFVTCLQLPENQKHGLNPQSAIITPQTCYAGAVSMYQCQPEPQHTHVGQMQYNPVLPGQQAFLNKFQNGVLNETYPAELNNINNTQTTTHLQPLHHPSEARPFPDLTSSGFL
A number is an active result; n = inactive; x = no result shown.

SMILES	bovine MsrA act	AI-2 QS mod	Tb MetRS inh	MsrA inh	HTR2A ag	AHR activator
NNc1nc2c(Cl)ccc(Cl)c2s1	n	n	n	n	n	55.7
Fc1ccc(NCc2nnc(SCc3nnc(-c4ccccc4)o3)n2CC2CCCO2)cc1 (centres undefined)	n	n	n	n	n	n
Cc1cccc(-c2nc3ccccc3c3nncn23)c1	n	n	n	n	n	n
COc1ccc(NC(=O)c2cc(-c3ccc(OC)c(OC)c3)nc3ccccc23)c(OC)c1	n	n	n	n	n	n
NC(=NCc1ccccc1)NC(=O)c1nc(Cl)c(N)nc1N	n	n	n	n	n	69.2
CCCC1C(C(=O)OCC)=C(C)NC(C)=C1C(=O)OCC	n	n	n	n	n	57
COc1ccc(NC(=O)c2cc(-c3ccccc3OC)on2)cc1	n	n	n	n	n	n
Oc1csc(Cc2nc(-c3ccc4ccccc4c3)cs2)n1	n	n	n	n	n	83
N=c1c2c3c(sc2ncn1Nc1ccccc1)CCC3	n	n	n	n	n	68
C=CCNC(=S)Nc1c(C(=O)OC)[nH]c2cc(OC)ccc12	n	n	n	n	n	77
O=C(C1=C(O)C(=O)N(c2ncccn2)C1c1ccc(Cl)cc1)c1ccco1 (centres undefined)	n	n	n	n	n	75
Cc1ccc2c(CC(=O)Nc3ccc(F)c(S(=O)(=O)N4CCOCC4)c3)coc2c1	n	x	n	n	n	n
COc1ccc(C(=O)NCCNc2nc3ccc(C)cc3cc2C#N)cc1	n	n	n	n	n	n
COC(=O)[C@]12C[C@H](CC(=O)N3CCOCC3)C(=O)N(CCC3=CCCCC3)C1=C[C@H](C(C)(C)C)O[C@@H]2C	x	x	x	n	x	x
COc1ccccc1/C=N/N(C(C)=O)c1nc(-c2ccc(F)cc2)cs1	n	n	n	n	n	56
CCc1ccc(OCC(=O)OC(C)C(=O)Nc2ccc(Cl)cn2)cc1 (centres undefined)	n	x	n	n	n	n
CCc1nnc(NC(=O)c2cc(-c3ccccn3)nc3ccc(Br)cc23)s1	n	n	n	n	n	49
COc1ccc(NC(=O)c2oc3ccccc3c2NC(=O)c2ccc3c(c2)OCO3)cc1	n	n	n	n	n	n
COc1ccc(NC(=O)Nc2ccncc2)c(OC)c1	n	n	n	n	n	n
O=C1[C@@H]2Cc3c([nH]c4ccccc34)C(c3ccc(Cl)cc3)N2C(=O)CN1CCO (some centres undefined)	n	n	6.0	n	n	n
COC(=O)CC1C(=O)NCCN1C(=O)c1ccc(Cl)cc1 (centres undefined)	n	n	n	n	n	n
CCc1nnc(NC(=O)c2cc(-c3ccncc3)nc3ccccc23)s1	n	n	n	n	n	62
Cc1c(C(=O)OCC(=O)NC2CC2)oc2ccc(Br)cc12	n	x	n	n	n	x
O=C(NC1=C(Nc2ccc(Cl)cc2)C(=O)c2ccccc2C1=O)c1ccccc1	n	n	n	n	n	69
COC(=O)c1ccc(C)c(NC(=O)c2ccc(CN3CCc4ccccc4C3)cc2)c1	n	n	n	n	n	n
SMILES	bovine MsrA act	AI-2 QS mod	Tb MetRS inh	MsrA inh	HTR2A ag	AHR activator
CCOC(=O)c1nn(-c2ccc(C)cc2)cc1O	n	n	n	n	n	n
COc1ccc(-c2cc3nc(C)cc(N4CC(C)CC(C)C4)n3n2)cc1 (centres undefined)	n	n	n	n	n	50
CC(=O)[C@H]1[C@H](c2cccc(Cl)c2)C(C#N)(C#N)[C@@H]2c3ccccc3C=CN21	x	n	x	x	x	101
COc1ccc(NC(=O)c2cc(-c3ccncc3)nc3ccccc23)c(OC)c1	n	x	n	n	n	56
COc1ccc(-c2nc3c(c4nnc(SC(C)C(=O)Nc5ccc(C)cc5)n24)COC(C)(C)C3)cc1 (centres undefined)	n	n	n	n	n	n
CN(c1ccccc1)S(=O)(=O)c1cccc(C(=O)N2CCN(c3ccccn3)CC2)c1	n	n	n	n	n	64.2
Cc1ccc(S(=O)(=O)NCC(=O)N2CCCC2)cc1	n	n	n	n	n	n
O=C(NCc1ccco1)/C(=C/c1ccccc1)NC(=O)c1ccco1	n	n	n	n	n	n
COc1cccc(-n2nnc(S(=O)(=O)c3ccc(C)cc3)c2N)c1	n	-92	n	n	n	n
Cc1ccc2nc(NC(=O)CN3C(=O)C4CC=CCC4C3=O)sc2c1 (centres undefined)	n	n	n	n	n	n
COC(=O)Cn1c(=NC(=O)C2CC2)sc2c(C)cc(C)cc21	n	n	n	n	n	n
COc1ccccc1NC(=O)c1ccc(NC(=O)CN2CCCC2)cc1	n	n	n	n	n	53
O=C(Cn1nc(-c2ccccc2)ccc1=O)NCc1ccc2c(c1)OCO2	n	n	n	n	n	68
Oc1ccccc1Oc1c(F)c(F)nc(N2CCCC2)c1F	n	-94	n	n	n	n
O=c1[nH]c(CSc2cccc[n+]2[O-])nc2ccccc12	n	n	n	n	n	48
Clc1nnc(NN=C2CCCC2)c2ccccc12	n	n	n	n	n	51
CC1=C(C(=O)Nc2cccc(C(=O)NC3CCCCC3C)c2)SCCO1 (centres undefined)	n	n	n	n	n	n
COc1ccc(/C=N/NC(=O)c2ccccc2OC)cc1COc1ccccc1[N+](=O)[O-]	n	n	n	n	n	66
CCOc1ccc(-c2cc(C(=O)NCCCN3CCN(CC)CC3)c3ccccc3n2)cc1	n	n	n	4.6	n	n
CCOc1ccc(C(=O)Nc2nnc(C)s2)cc1OCC	n	n	n	n	n	50
COc1cccc(CN2CCNC(=O)C2CC(=O)O)c1OC (centres undefined)	n	n	n	n	14	n
COc1ccc(CNC(=O)Nc2cccs2)cc1OC	n	n	n	n	n	n
Cc1cc(C)n(-c2nc(NCCO)c3c4c(sc3n2)CCCC4)n1	n	n	n	n	n	47
CCOC(=O)C1=C(C(=O)OCC)C2N(Cc3ccc(C#N)cc3)c3ccccc3[C@@]23C[C@@H](C(=O)OC)N(S(=O)(=O)c2ccccc2C)C3=N1 (some centres undefined)	x	x	x	n	x	x
O=C1c2ccccc2[C@@H]2C[C@@H](O)[C@H](Nc3ccccc3-c3ccccc3)CCN12	n	x	n	n	n	x
COc1ccc(C2c3[nH]c4ccccc4c3CCN2Cc2ccoc2)c(F)c1 (centres undefined)	n	n	n	n	n	47
COc1ccc(OC)c(CNC(=O)COc2cc(=O)n(C)c3ccccc23)c1	n	n	n	n	n	57
CC(=O)Nc1nc(CC(=O)c2ccccc2)cs1	n	n	n	n	n	57.7
C/C(=N\NC(=O)Nc1ccccc1)c1ccc2ccccc2c1	n	n	n	n	n	69.8
CN(C(=O)Cn1nc(Cl)ccc1=O)C1CCCN(Cc2ccccc2F)C1 (centres undefined)	n	n	n	n	n	n
